The values below come from ChEMBL document CHEMBL3108699, “Small azobenzene derivatives active against bacteria and fungi” (2013).

Converted amounts (≈) assume the structure as drawn. The source made the active and inactive calls. The calls are words filed in the database; no cut-off is given here.

Experiment [1] relates to Candida albicans. The experiment can be described thus: Antimicrobial activity against Candida albicans SC5314 after 24 hrs by microbroth dilution method. The experiment is classed as functional. Particulars: SC5314, 24 h, read-out: MIC100. In a few lines: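 CLSI broth microdilution in RPMI 1640 (L-glutamine, no glucose or NaHCO3) buffered to pH 7.0 with 0.165 M MOPS. Two-fold serial dilutions inoculated with 2.5 × 10^3 yeast/mL and incubated at 35 °C for 24 h, using three plates. MIC read visually as the lowest concentration giving optically clear wells versus the drug-free control.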
(In broth dilution the organism is exposed to a series of concentrations in liquid medium.)

The next experiment concerns Salmonella typhimurium. The experiment is described as follows: Antimicrobial activity against Salmonella typhimurium after 24 hrs by microbroth dilution method. The class given is functional, Salmonella enterica subsp. enterica serovar Typhimurium. The conditions noted are these: Salmonella enterica, read-out: MIC100. In a few lines: (§1)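 Two-fold serial dilutions, six replicates each, inoculated with about 5 × 10^5 CFU/mL in cation-adjusted Mueller-Hinton broth 2. Incubated at 37 °C, 160 rpm, 24 h. OD600 taken at 0 and 24 h; T0 subtracted; % inhibition calculated relative to the bacteria-plus-broth control. MIC is the lowest concentration giving 100% inhibition.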

Another experiment concerns Pseudomonas aeruginosa. The experiment is described as follows: Antimicrobial activity against Pseudomonas aeruginosa ATCC 27853 after 24 hrs by microbroth dilution method. The class given is functional. The conditions noted are these: ATCC 27853, 24 h, read-out: MIC100. In a few lines: as §1
Experiment [2] concerns Staphylococcus aureus. The experiment can be described thus: Antimicrobial activity against Staphylococcus aureus A170 after 24 hrs by microbroth dilution method. The class given is functional. The conditions noted are these: A170, 24 h, read-out: MIC100. In a few lines: as §1
Experiment [3] has as its system Staphylococcus aureus. The experiment is described as follows: Induction of degradation of Staphylococcus aureus A170 biofilm at 30 ug/ml after 24 hrs by crystal violet staining method relative to control. The conditions noted are these: in the assay text read “after 8 hrs” for “after 24 hrs”. The experiment is classed as functional.
Experiment [4] deals with Candida albicans. The experiment can be described thus: Antimicrobial activity against Candida albicans SC5314 assessed as inhibition of hyphae formation after 24 hrs by inverted microscopy. The class given is functional, organism-based. In a few lines:
(§2)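 Stationary yeast cells at 6 × 10^6 cells/mL in pre-warmed hypha-inducing RPMI 1640 (2.5% fetal calf serum, 20 mM HEPES, 2 mM L-glutamine, 16 mM NaHCO3, pH 7.0). Compound at 1–50 […]. After 24 h at 37 °C, wells examined by inverted microscope for morphology and hyphae formation.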

The next experiment concerns Listeria monocytogenes. The experiment can be described thus: Antimicrobial activity against Listeria monocytogenes after 24 hrs by microbroth dilution method. The conditions noted are these: read-out: MIC100. The class given is functional. The method, boiled down:
as §1

The subject of experiment [5] is Candida albicans. The experiment is described as follows: Antibiofilm activity against Candida albicans SC5314 at 8 to 60 ug/ml after 24 hrs by crystal violet staining method relative to control. The experiment is classed as functional, organism-based.
Experiment [6] relates to Staphylococcus aureus. The experiment is described as follows: Induction of degradation of Staphylococcus aureus A170 biofilm at 50 ug/ml assessed as concentration required for complete degradation after 24 hrs by crystal violet staining method relative to control. The experiment is classed as functional. The conditions noted are these: in the assay text read “after 8 hrs” for “after 24 hrs”.

The test system of experiment [7] is Candida albicans. The experiment is described as follows: Induction of degradation of Candida albicans SC5314 biofilm at 20 ug/ml after 24 hrs by XTT assay relative to vehicle-treated control. The experiment is classed as functional, organism-based. Particulars: in the assay text read “after 8 hrs” for “after 24 hrs”.
Experiment [8] deals with Candida albicans. The experiment can be described thus: Antimicrobial activity against Candida albicans SC5314 assessed as inhibition of germination at 10 ug/ml after 24 hrs by inverted microscopy. The class given is functional, organism-based. In a few lines:
as §2

For experiment [9], the system named is Staphylococcus aureus. The experiment is described as follows: Antibiofilm activity against Staphylococcus aureus A170 at 25 ug/ml after 24 hrs by crystal violet staining method relative to control. The class given is functional, organism-based.
Experiment [10] has as its system Staphylococcus aureus. The experiment is described as follows: Antibiofilm activity against Staphylococcus aureus A170 at 30 ug/ml after 24 hrs by crystal violet staining method relative to control. The experiment is classed as functional, organism-based.

`Oc1ccc(/C=C/c2cc(O)cc(O)c2)cc1` [RESVERATROL]: the MIC in the experiment with Candida albicans [1] is > 128 µg/mL; in the experiment on Salmonella typhimurium, > 400 µg/mL; with Pseudomonas aeruginosa, > 400 µg/mL; with Staphylococcus aureus [2], 100 µg/mL (≈ 438 µM).

Consider `CCCc1cc(/N=N/c2ccc(O)cc2)ccc1O`, for which the Activity was >60% with Staphylococcus aureus [3] and 50 µg/mL in the experiment on Staphylococcus aureus [6]. For the same molecule, in the experiment on Candida albicans [4], the inhibition entry is “Dose-dependent effect”. Moreover, the MIC in the experiment on Candida albicans [1] was 20 µg/mL (≈ 78 µM); in the experiment with Listeria monocytogenes, 25 µg/mL (≈ 97.5 µM); in the experiment with Salmonella typhimurium, > 60 µg/mL; in the experiment on Pseudomonas aeruginosa it was > 60 µg/mL; in the experiment on Staphylococcus aureus [2] it was 20 µg/mL (≈ 78 µM). For the same molecule, the result in the experiment with Candida albicans [5], in the experiment on Candida albicans [7] and in the experiment with Staphylococcus aureus [9] was Active. In addition, in the experiment with Candida albicans [8], the inhibition result was “Active”.

For the molecule `CCc1cc(/N=N/c2ccc(O)cc2)ccc1O`, the results for the Activity in the experiment with Staphylococcus aureus [3] and in the experiment on Staphylococcus aureus [6] were >60% and 50 µg/mL, respectively. In addition, the MIC in the experiment with Candida albicans [1] is 30 µg/mL (≈ 124 µM); in the experiment with Listeria monocytogenes it was 50 µg/mL (≈ 206 µM); in the experiment on Salmonella typhimurium it was > 60 µg/mL; with Pseudomonas aeruginosa, > 60 µg/mL; in the experiment on Staphylococcus aureus [2], 30 µg/mL (≈ 124 µM). In addition, the outcome with Candida albicans [5], in the experiment on Candida albicans [7] and in the experiment on Staphylococcus aureus [9] was Active.

With `C=CCc1cc(/N=N/c2ccc(O)cc2)cc(C)c1O`, the Activity in the experiment on Staphylococcus aureus [3] was >60%; with Staphylococcus aureus [6], 50 µg/mL. Besides, the MIC in the experiment with Candida albicans [1] was 15 µg/mL (≈ 55.9 µM); in the experiment with Listeria monocytogenes, > 60 µg/mL; in the experiment with Salmonella typhimurium, > 60 µg/mL; in the experiment with Pseudomonas aeruginosa it was > 60 µg/mL; in the experiment on Staphylococcus aureus [2] it was 25 µg/mL (≈ 93.2 µM). Besides, the outcome in the experiment with Candida albicans [5], in the experiment on Candida albicans [7] and with Staphylococcus aureus [9] was Active.

With `Cc1cc(/N=N/c2ccc(O)cc2)cc(C)c1O`, the Activity is 40% in the experiment with Staphylococcus aureus [3] and 50 µg/mL in the experiment on Staphylococcus aureus [6]. Also, the result in the experiment with Staphylococcus aureus [10], in the experiment on Candida albicans [5] and in the experiment on Candida albicans [7] was Active. Moreover, the MIC in the experiment on Candida albicans [1] is 17 µg/mL (≈ 70.2 µM); with Listeria monocytogenes it was 25 µg/mL (≈ 103 µM); in the experiment on Salmonella typhimurium, > 60 µg/mL; in the experiment with Pseudomonas aeruginosa it was > 60 µg/mL; in the experiment with Staphylococcus aureus [2], 20 µg/mL (≈ 82.5 µM).

`C=CCc1cc(/N=N/c2ccc(O)cc2)ccc1O`: the Activity with Staphylococcus aureus [3] was >60%; in the experiment with Staphylococcus aureus [6], 50 µg/mL. In addition, the MIC with Candida albicans [1] was 20 µg/mL (≈ 78.7 µM); in the experiment on Listeria monocytogenes, 25 µg/mL (≈ 98.3 µM); with Salmonella typhimurium, > 60 µg/mL; with Pseudomonas aeruginosa, > 60 µg/mL; with Staphylococcus aureus [2], 20 µg/mL (≈ 78.7 µM). The outcome in the experiment with Candida albicans [5], in the experiment with Candida albicans [7] and in the experiment on Staphylococcus aureus [9] was Active.
